The target of one experiment is Coagulation factor XI (Homo sapiens, UniProt P03951). Put plainly: Inhibition of human coagulation factor 11a after 10 to 120 mins.
The subject of the next experiment is Plasma. The experiment in a line: Anticoagulant activity in human plasma assessed as concentration required to double the activated partial thromboplastin time. Format: functional. The method, boiled down: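 In vitro clotting assay run in human plasma; activity read out as the activated partial thromboplastin time, and the value reported as EC2x, the concentration that doubles aPTT.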

Another experiment addresses T1, Coagulation factor VII (Homo sapiens, UniProt P08709).
T1 sequence (P08709 whole entry): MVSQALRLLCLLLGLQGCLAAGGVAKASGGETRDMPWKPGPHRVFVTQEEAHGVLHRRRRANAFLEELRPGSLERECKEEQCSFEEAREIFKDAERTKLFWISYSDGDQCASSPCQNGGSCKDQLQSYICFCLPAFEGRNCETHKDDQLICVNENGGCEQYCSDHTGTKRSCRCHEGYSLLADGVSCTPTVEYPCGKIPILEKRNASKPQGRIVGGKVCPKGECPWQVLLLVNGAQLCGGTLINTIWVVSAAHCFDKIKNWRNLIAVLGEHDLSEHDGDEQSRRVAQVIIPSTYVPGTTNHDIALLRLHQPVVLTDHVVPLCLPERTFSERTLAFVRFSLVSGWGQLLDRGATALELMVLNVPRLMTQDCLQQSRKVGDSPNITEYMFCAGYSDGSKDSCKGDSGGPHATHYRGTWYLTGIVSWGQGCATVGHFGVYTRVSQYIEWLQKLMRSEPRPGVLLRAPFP
Put plainly: Inhibition of human coagulation factor 7a. A digest of the protocol:
(§1)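 Ki determined against purified human enzymes (selectivity panel of serine proteases).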

A further experiment concerns the target Coagulation factor IX (Homo sapiens, UniProt P00740). The experiment in a line: Inhibition of human coagulation factor 9a. The method, boiled down: as §1
The next experiment concerns the target Coagulation factor X (Homo sapiens, UniProt P00742). Put plainly: Inhibition of human coagulation factor 10a. A digest of the protocol: as §1
The target of the next experiment is Prothrombin (Homo sapiens, UniProt P00734). Put plainly: Inhibition of human thrombin. The method, boiled down:
as §1

A further experiment has as its target Trypsin (Homo sapiens, UniProt P07477+P07478+P35030). Put plainly: Inhibition of human trypsin. In kind it is protein assay. A digest of the protocol:
as §1

The next experiment has as its target Plasma kallikrein (Homo sapiens, UniProt P03952). The experiment in a line: Inhibition of human plasma kallikrein. A digest of the protocol: as §1
For experiment [1], the target named is Vitamin K-dependent protein C (Homo sapiens, UniProt P04070). The experiment in a line: Inhibition of human activated protein C. A digest of the protocol: as §1
In the next experiment the target is Plasminogen (Homo sapiens, UniProt P00747). Put plainly: Inhibition of human plasmin. The method, boiled down:
as §1

In experiment [2] the target is Tissue-type plasminogen activator (Homo sapiens, UniProt P00750). The experiment in a line: Inhibition of human TPA. The method, boiled down:
as §1

For experiment [3], the target named is Urokinase-type plasminogen activator (Homo sapiens, UniProt P00749). The experiment in a line: Inhibition of human urokinase. A digest of the protocol:
as §1

Experiment [4] is described as follows: Inhibition of human chymotrypsin. The method, boiled down:
as §1

Sequence of Coagulation factor XI (P03951 19-387 limits assumed): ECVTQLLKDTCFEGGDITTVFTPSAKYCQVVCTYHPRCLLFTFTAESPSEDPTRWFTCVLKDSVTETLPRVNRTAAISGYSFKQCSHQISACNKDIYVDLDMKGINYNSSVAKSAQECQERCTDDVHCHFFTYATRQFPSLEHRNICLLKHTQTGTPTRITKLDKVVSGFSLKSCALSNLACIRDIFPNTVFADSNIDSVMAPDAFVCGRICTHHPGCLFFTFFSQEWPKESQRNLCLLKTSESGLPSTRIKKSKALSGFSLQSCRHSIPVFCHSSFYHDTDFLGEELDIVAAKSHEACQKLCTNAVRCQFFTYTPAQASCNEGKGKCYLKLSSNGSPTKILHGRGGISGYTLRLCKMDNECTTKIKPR
Sequence of Coagulation factor XI (P03951 388-625 limits assumed): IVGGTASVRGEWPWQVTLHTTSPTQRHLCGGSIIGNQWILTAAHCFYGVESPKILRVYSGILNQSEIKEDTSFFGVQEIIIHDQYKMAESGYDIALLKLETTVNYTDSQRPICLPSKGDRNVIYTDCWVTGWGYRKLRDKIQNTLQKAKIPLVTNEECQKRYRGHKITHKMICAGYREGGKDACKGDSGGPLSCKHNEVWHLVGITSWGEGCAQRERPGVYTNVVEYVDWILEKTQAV
Sequence of Plasminogen (P00747 97-580 limits assumed): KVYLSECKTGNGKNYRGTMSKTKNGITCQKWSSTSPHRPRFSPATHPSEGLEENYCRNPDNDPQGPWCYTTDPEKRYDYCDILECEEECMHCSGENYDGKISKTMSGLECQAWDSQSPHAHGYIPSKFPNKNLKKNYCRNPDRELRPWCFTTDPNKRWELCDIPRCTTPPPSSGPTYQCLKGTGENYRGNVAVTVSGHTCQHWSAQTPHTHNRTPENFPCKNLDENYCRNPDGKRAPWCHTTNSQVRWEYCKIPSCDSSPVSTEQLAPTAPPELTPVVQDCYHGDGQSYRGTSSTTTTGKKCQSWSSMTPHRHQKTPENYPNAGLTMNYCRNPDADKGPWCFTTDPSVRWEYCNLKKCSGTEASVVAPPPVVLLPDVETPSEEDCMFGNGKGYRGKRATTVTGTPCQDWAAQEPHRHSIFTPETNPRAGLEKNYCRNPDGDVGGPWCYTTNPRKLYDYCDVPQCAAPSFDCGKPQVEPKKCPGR
Sequence of Plasminogen (P00747 581-810 limits assumed): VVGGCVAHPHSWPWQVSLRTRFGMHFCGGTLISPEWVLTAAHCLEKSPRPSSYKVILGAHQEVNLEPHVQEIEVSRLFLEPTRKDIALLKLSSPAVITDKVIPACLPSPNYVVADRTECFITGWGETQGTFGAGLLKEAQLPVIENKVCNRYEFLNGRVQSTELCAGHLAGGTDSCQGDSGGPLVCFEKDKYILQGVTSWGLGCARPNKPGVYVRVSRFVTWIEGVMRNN
Sequence of Coagulation factor IX (P00740 47-191 limits assumed): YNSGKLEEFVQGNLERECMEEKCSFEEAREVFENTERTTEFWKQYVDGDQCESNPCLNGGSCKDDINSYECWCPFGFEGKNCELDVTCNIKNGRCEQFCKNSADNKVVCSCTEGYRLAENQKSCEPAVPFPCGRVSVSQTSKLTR
Sequence of Coagulation factor IX (P00740 227-461 limits assumed): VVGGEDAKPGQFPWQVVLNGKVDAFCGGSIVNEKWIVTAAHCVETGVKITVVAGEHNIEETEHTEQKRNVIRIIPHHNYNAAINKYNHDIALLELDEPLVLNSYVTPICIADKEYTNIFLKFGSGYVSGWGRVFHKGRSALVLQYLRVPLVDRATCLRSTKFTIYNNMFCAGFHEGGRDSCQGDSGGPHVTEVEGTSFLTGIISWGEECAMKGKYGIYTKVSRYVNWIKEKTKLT
Sequence of Vitamin K-dependent protein C (P04070 43-197 limits assumed): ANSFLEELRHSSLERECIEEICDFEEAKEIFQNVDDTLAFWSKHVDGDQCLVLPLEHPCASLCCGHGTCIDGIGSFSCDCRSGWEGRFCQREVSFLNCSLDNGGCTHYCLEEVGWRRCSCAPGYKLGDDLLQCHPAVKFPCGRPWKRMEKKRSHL
Sequence of Vitamin K-dependent protein C (P04070 212-461 limits assumed): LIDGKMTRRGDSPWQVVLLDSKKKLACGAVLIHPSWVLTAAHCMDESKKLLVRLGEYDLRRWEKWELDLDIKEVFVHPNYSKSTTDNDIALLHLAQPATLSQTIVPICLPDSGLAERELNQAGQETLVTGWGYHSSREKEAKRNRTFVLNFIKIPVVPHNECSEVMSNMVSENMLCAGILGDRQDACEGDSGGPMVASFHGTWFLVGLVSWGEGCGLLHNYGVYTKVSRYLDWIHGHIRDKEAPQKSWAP
Sequence of Plasma kallikrein (P03952 20-390 limits assumed): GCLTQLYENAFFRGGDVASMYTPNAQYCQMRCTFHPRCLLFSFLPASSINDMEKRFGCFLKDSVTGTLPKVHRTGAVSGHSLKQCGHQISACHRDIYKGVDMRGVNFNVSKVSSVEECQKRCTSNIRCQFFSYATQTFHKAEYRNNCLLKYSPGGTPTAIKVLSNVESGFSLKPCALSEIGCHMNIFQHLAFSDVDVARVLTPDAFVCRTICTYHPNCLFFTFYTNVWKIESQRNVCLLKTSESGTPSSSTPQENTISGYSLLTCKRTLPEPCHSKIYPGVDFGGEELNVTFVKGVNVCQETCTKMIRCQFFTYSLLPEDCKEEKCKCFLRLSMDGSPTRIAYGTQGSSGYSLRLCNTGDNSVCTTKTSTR
Sequence of Plasma kallikrein (P03952 391-638 limits assumed): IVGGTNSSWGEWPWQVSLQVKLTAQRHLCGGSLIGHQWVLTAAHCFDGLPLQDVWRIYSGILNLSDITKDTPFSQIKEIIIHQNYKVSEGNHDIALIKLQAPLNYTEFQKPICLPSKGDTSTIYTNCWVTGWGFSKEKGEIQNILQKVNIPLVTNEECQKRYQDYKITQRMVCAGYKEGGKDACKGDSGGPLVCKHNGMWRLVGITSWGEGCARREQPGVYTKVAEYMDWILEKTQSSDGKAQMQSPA
Sequence of Coagulation factor X (P00742 41-179 limits assumed): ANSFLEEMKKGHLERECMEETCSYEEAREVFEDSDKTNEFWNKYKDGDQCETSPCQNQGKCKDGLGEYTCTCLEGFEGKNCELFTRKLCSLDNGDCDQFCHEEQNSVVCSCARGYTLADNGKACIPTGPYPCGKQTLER
Sequence of Coagulation factor X (P00742 235-488 limits assumed): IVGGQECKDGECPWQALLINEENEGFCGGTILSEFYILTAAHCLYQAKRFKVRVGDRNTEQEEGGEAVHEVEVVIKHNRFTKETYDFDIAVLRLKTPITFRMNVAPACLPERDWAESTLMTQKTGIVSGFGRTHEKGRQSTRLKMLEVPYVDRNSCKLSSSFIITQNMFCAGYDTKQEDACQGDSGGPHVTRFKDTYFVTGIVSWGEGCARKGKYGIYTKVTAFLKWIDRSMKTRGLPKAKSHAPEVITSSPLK
Sequence of Tissue-type plasminogen activator (P00750 whole entry): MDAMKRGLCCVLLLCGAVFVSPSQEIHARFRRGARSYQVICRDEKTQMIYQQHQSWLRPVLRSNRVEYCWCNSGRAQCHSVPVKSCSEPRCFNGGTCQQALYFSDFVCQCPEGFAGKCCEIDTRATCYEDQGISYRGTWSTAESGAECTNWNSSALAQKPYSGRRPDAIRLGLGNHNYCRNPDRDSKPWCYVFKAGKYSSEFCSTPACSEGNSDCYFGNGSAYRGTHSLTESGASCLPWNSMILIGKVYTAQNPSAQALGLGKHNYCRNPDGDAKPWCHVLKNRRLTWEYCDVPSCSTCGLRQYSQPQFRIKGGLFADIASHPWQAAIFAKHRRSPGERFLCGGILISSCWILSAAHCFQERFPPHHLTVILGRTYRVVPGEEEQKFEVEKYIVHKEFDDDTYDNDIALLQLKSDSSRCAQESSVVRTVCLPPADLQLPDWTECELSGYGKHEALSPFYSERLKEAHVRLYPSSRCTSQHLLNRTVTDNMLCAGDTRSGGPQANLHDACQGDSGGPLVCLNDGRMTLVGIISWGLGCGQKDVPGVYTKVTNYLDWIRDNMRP

For `NC[C@H]1CC[C@H](C(=O)N[C@@H](Cc2ccccc2)c2nccc(-c3ccccc3)n2)CC1`, at Coagulation factor XI, the Ki is 11.4 µM. Same read-out and setting: to `NC[C@H]1CC[C@H](C(=O)N[C@@H](Cc2ccccc2)c2nc(-c3ccccc3)c(Cl)[nH]2)CC1` belongs 0.012 µM. Compound `NC[C@H]1CC[C@H](C(=O)N[C@@H](Cc2ccccc2)c2nc(-c3ccc4c(N)n[nH]c4c3)c[nH]2)CC1` yielded a Ki on Coagulation factor XI of 0.0032 µM. Also, the 2aPTT with Plasma was determined as 3 µM.

For the compound `NC[C@H]1CC[C@H](C(=O)N[C@@H](Cc2ccccc2)c2cccc(-c3ccc4c(N)n[nH]c4c3)c2)CC1`, the affinity at Coagulation factor XI corresponds to a Ki of 0.021 µM. Also, in the experiment with Plasma, the 2aPTT amounted to 37 µM.

Consider `NC[C@H]1CC[C@H](C(=O)N[C@H](Cc2ccccc2)c2cccc(-c3ccc4c(N)n[nH]c4c3)c2)CC1`, for which the inhibition constant (Ki) on Coagulation factor XI was determined as 6.16 µM.

For `NC[C@H]1CC[C@H](C(=O)N[C@@H](Cc2ccccc2)c2cc(-c3ccc4c(N)n[nH]c4c3)ccn2)CC1`, the Ki on Coagulation factor XI was 0.0084 µM; on Coagulation factor VII it was > 10.9 µM; on Coagulation factor IX it was > 34.9 µM; on Coagulation factor X it was > 9 µM; at Prothrombin, > 12.6 µM; on Trypsin, 0.064 µM. Moreover, the Ki was 0.024 µM at Plasma kallikrein; > 21.4 µM in experiment [1]; > 22.1 µM at Plasminogen; > 21.9 µM in [2]; > 14.1 µM in [3]; > 20.8 µM in experiment [4]. Moreover, in the experiment with Plasma, the 2aPTT came out at 4.5 µM. Regarding `NC[C@H]1CC[C@H](C(=O)N[C@H](Cc2ccccc2)c2cc(-c3ccc4c(N)n[nH]c4c3)ccn2)CC1`, the inhibition constant (Ki) at Coagulation factor XI turned out to be 1.07 µM. `NC[C@H]1CC[C@H](C(=O)NC(Cc2ccccc2)c2cccc(-c3ccccc3)n2)CC1` (mixture of isomers): on Coagulation factor XI, affinity was put at a Ki of 30.2 µM.

`NC[C@H]1CC[C@H](C(=O)NC(Cc2ccccc2)c2cc(-c3ccccc3)ccn2)CC1` (mixture of isomers) gave an inhibitory constant (Ki) at Coagulation factor XI of 0.377 µM. This Ki is about 80-fold lower than that of the compound before. At Coagulation factor XI, `NC[C@H]1CC[C@H](C(=O)NC(Cc2ccccc2)c2cncc(-c3ccccc3)c2)CC1` (mixture of isomers) came in with an inhibition constant (Ki) of 0.33 µM. On to `NC[C@H]1CC[C@H](C(=O)NC(Cc2ccccc2)c2ccnc(-c3ccccc3)c2)CC1` (mixture of isomers), for which, on Coagulation factor XI, affinity was put at a Ki of 0.32 µM. Same read-out and setting: to `NC[C@H]1CC[C@H](C(=O)NC(Cc2ccccc2)c2cc(-c3ccccc3)cc[n+]2[O-])CC1` (mixture of isomers) belongs 1.69 µM.

Compound `NC[C@H]1CC[C@H](C(=O)NC(Cc2ccccc2)c2cc(-c3ccccc3)c[n+]([O-])c2)CC1` (mixture of isomers) yielded a Ki at Coagulation factor XI of 1.06 µM. Still for that read-out and setting: to `NC[C@H]1CC[C@H](C(=O)NC(Cc2ccccc2)c2cc[n+]([O-])c(-c3ccccc3)c2)CC1` (mixture of isomers) belongs 2.53 µM. Same read-out and setting: to `NC[C@H]1CC[C@H](C(=O)NC(Cc2ccccc2)c2cc(-c3ccccc3)ncn2)CC1` (mixture of isomers) belongs 0.331 µM. Same read-out and setting: to `NC[C@H]1CC[C@H](C(=O)NC(Cc2ccccc2)c2cccc(-c3ccccc3)c2)CC1` (mixture of isomers) belongs 0.936 µM; to `NC[C@H]1CC[C@H](C(=O)NC(Cc2ccccc2)c2cc(-c3ccccc3)c(F)cn2)CC1` (mixture of isomers), 0.433 µM. `NC[C@H]1CC[C@H](C(=O)NC(Cc2ccccc2)c2cc(-c3ccccc3)cc(Cl)n2)CC1` (mixture of isomers) registered a Ki on Coagulation factor XI of 0.206 µM.

At Coagulation factor XI, `NC[C@H]1CC[C@H](C(=O)NC(Cc2ccccc2)c2cc(-c3ccccc3)cc(N)n2)CC1` (mixture of isomers) showed a Ki of 0.227 µM. Still for that read-out and setting: to `CNc1cc(-c2ccccc2)cc(C(Cc2ccccc2)NC(=O)[C@H]2CC[C@H](CN)CC2)n1` (mixture of isomers) belongs 0.86 µM. Still for that read-out and setting: to `NC[C@H]1CC[C@H](C(=O)NC(Cc2ccccc2)c2cc(-c3ccccc3)cc(O)n2)CC1` (mixture of isomers) belongs 0.113 µM. Still for that read-out and setting: to `COc1cc(-c2ccccc2)cc(C(Cc2ccccc2)NC(=O)[C@H]2CC[C@H](CN)CC2)n1` (mixture of isomers) belongs 0.949 µM.

On to `Cn1c(C(Cc2ccccc2)NC(=O)[C@H]2CC[C@H](CN)CC2)cc(-c2ccccc2)cc1=O` (mixture of isomers), for which the affinity on Coagulation factor XI corresponds to a Ki of 0.479 µM.

`NC[C@H]1CC[C@H](C(=O)NC(Cc2ccccc2)c2cccc(-c3ccc4c(N)n[nH]c4c3)c2)CC1` (mixture of isomers) gave a Ki at Coagulation factor XI of 0.042 µM. In addition, the 2aPTT in the experiment with Plasma was >40 µM. The matching figures for `NC[C@H]1CC[C@H](C(=O)NC(Cc2ccccc2)c2cc(-c3ccc4c(N)n[nH]c4c3)ccn2)CC1` (mixture of isomers): 0.013 µM and 6 µM. The matching figures for `NC[C@H]1CC[C@H](C(=O)NC(Cc2ccccc2)c2cc(-c3ccc4c(N)n[nH]c4c3)cc(=O)[nH]2)CC1` (mixture of isomers): 0.0037 µM and 2.5 µM.

For orientation: Ki means the dissociation constant of the complex between target and ligand, obtained from inhibition or displacement. Read a high Ki as weaker binding.

Source of the values: ChEMBL document CHEMBL3393047, “Pyridine and pyridinone-based factor XIa inhibitors” (Bioorg Med Chem Lett, 2015).
